Experimental data reported in ChEMBL document CHEMBL5303300, “EUbOPEN Chemogenomics Library - Multiplex” (2023).
Several values for one entry are separate records, joined by “and”; a condition that tells them apart may be missing. Equal values may be shown once.

System: Fibroblast
Assay: Multiplex assay against human fibroblast
Format: toxicity, cell-based
Details: number of replicates 2
Summary of the method: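 Cells were classed with CellPathfinder machine-learning gating, first as Hoechst high-intensity objects or normal cells, then (normal cells) as healthy, pyknosed or fragmented nuclei, and finally (pyknosed cells) as mitotic or apoptotic. Staining of live cells at seeding used Hoechst33342, BioTracker Green Microtubule Cytoskeleton Dye, MitoTracker Red and Annexin V Alexa Fluor 680, with imaging on a CQ1 microscope at 37°C and 5% CO2 after compound addition. Tubulin, mitochondrial-mass and membrane-permeability phenotypes are per cents of healthy-nucleus cells.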

[1] = 12 h, 1 µM, compound concentration 1 uM
[2] = 12 h, 10 µM, compound concentration 10 uM
[3] = 24 h, 1 µM, compound concentration 1 uM
[4] = 24 h, 10 µM, compound concentration 10 uM
[5] = 48 h, 1 µM, compound concentration 1 uM
[6] = 48 h, 10 µM, compound concentration 10 uM

Compound: Cn1cc(-n2cnc3c(NCc4nc5cc(Cl)c(Cl)cc5[nH]4)nc(N4CCOCC4)nc32)cn1
- Population Apoptotic (%) [1]: 39% and 65%
- Population Healthy Nuclei (%) [1]: 79% and 57%
- Population Hoechst High Intensity Objects (%) [1]: 0% and 3%
- Population Membrane Permeable-Phenotype (%) [1]: 7%
- Population Mitochondria Different-Phenotype (%) [1]: 2% and 3%
- Population Mitotic Cells (%) [1]: 60% and 34%
- Population Normal (%) [1]: 100% and 96%
- Population Pyknosed Nuclei (%) [1]: 15% and 19%
- Population Tubulin-Different-Phenotype (%) [1]: 29% and 27%
- Total Cell Count [1]: 211 and 225
- Population Apoptotic (%) [2]: 55% and 51%
- Population Fragmented Nuclei (%) [2]: 10% and 19%
- Population Healthy Nuclei (%) [2]: 59% and 60%
- Population Hoechst High Intensity Objects (%) [2]: 0%
- Population Membrane Permeable-Phenotype (%) [2]: 25% and 27%
- Population Mitochondria Different-Phenotype (%) [2]: 3% and 5%
- Population Mitotic Cells (%) [2]: 44% and 48%
- Population Normal (%) [2]: 100%
- Population Pyknosed Nuclei (%) [2]: 30% and 20%
- Population Tubulin-Different-Phenotype (%) [2]: 74% and 81%
- Total Cell Count [2]: 147 and 142
- Population Apoptotic (%) [3]: 89% and 85%
- Population Fragmented Nuclei (%) [3]: 27% and 14%
- Population Healthy Nuclei (%) [3]: 32% and 46%
- Population Hoechst High Intensity Objects (%) [3]: 6% and 1%
- Population Membrane Permeable-Phenotype (%) [3]: 12%
- Population Mitochondria Different-Phenotype (%) [3]: 2% and 1%
- Population Mitotic Cells (%) [3]: 10% and 14%
- Population Normal (%) [3]: 93% and 98%
- Population Pyknosed Nuclei (%) [3]: 40% and 38%
- Population Tubulin-Different-Phenotype (%) [3]: 28% and 53%
- Total Cell Count [3]: 229 and 205
- Population Apoptotic (%) [4]: 63% and 65%
- Population Fragmented Nuclei (%) [4]: 10% and 19%
- Population Healthy Nuclei (%) [4]: 62% and 59%
- Population Hoechst High Intensity Objects (%) [4]: 0%
- Population Membrane Permeable-Phenotype (%) [4]: 14%
- Population Mitochondria Different-Phenotype (%) [4]: 6% and 13%
- Population Mitotic Cells (%) [4]: 36% and 34%
- Population Normal (%) [4]: 99%
- Population Pyknosed Nuclei (%) [4]: 27% and 21%
- Population Tubulin-Different-Phenotype (%) [4]: 79% and 85%
- Total Cell Count [4]: 149 and 148
- Population Apoptotic (%) [5]: 93% and 94%
- Population Fragmented Nuclei (%) [5]: 27% and 13%
- Population Healthy Nuclei (%) [5]: 12% and 16%
- Population Hoechst High Intensity Objects (%) [5]: 5% and 0%
- Population Membrane Permeable-Phenotype (%) [5]: 12% and 29%
- Population Mitochondria Different-Phenotype (%) [5]: 4% and 3%
- Population Mitotic Cells (%) [5]: 6% and 5%
- Population Normal (%) [5]: 94% and 99%
- Population Pyknosed Nuclei (%) [5]: 60% and 69%
- Population Tubulin-Different-Phenotype (%) [5]: 36% and 61%
- Total Cell Count [5]: 218 and 190
- Population Apoptotic (%) [6]: 81% and 87%
- Population Fragmented Nuclei (%) [6]: 15% and 19%
- Population Healthy Nuclei (%) [6]: 35% and 38%
- Population Hoechst High Intensity Objects (%) [6]: 1% and 0%
- Population Membrane Permeable-Phenotype (%) [6]: 20% and 11%
- Population Mitochondria Different-Phenotype (%) [6]: 22% and 19%
- Population Mitotic Cells (%) [6]: 18% and 12%
- Population Normal (%) [6]: 98% and 100%
- Population Pyknosed Nuclei (%) [6]: 49% and 41%
- Population Tubulin-Different-Phenotype (%) [6]: 74% and 78%
- Total Cell Count [6]: 154 and 134

Compound: CN(C)CC#Cc1ccc2[nH]c3c(c2c1)-c1nc(N)ncc1CCC3
- Population Apoptotic (%) [1]: 30% and 35%
- Population Fragmented Nuclei (%) [1]: 32% and 18%
- Population Healthy Nuclei (%) [1]: 49% and 55%
- Population Hoechst High Intensity Objects (%) [1]: 0%
- Population Membrane Permeable-Phenotype (%) [1]: 4% and 6%
- Population Mitochondria Different-Phenotype (%) [1]: 2% and 0%
- Population Mitotic Cells (%) [1]: 69% and 64%
- Population Normal (%) [1]: 100%
- Population Pyknosed Nuclei (%) [1]: 17% and 25%
- Population Tubulin-Different-Phenotype (%) [1]: 23% and 28%
- Total Cell Count [1]: 293 and 186
- Population Fragmented Nuclei (%) [2]: 25% and 22%
- Population Healthy Nuclei (%) [2]: 49% and 62%
- Population Hoechst High Intensity Objects (%) [2]: 0%
- Population Membrane Permeable-Phenotype (%) [2]: 0% and 5%
- Population Mitochondria Different-Phenotype (%) [2]: 2% and 1%
- Population Mitotic Cells (%) [2]: 61% and 89%
- Population Normal (%) [2]: 100% and 99%
- Population Pyknosed Nuclei (%) [2]: 25% and 15%
- Population Tubulin-Different-Phenotype (%) [2]: 26% and 31%
- Total Cell Count [2]: 228 and 378
- Population Apoptotic (%) [3]: 48% and 47%
- Population Fragmented Nuclei (%) [3]: 18% and 27%
- Population Healthy Nuclei (%) [3]: 65% and 60%
- Population Hoechst High Intensity Objects (%) [3]: 0%
- Population Membrane Permeable-Phenotype (%) [3]: 7% and 1%
- Population Mitochondria Different-Phenotype (%) [3]: 0% and 4%
- Population Mitotic Cells (%) [3]: 51% and 52%
- Population Normal (%) [3]: 100% and 99%
- Population Pyknosed Nuclei (%) [3]: 16% and 11%
- Population Tubulin-Different-Phenotype (%) [3]: 25% and 26%
- Total Cell Count [3]: 221 and 287
- Population Apoptotic (%) [4]: 39% and 42%
- Population Fragmented Nuclei (%) [4]: 19% and 16%
- Population Healthy Nuclei (%) [4]: 62% and 56%
- Population Hoechst High Intensity Objects (%) [4]: 4% and 1%
- Population Membrane Permeable-Phenotype (%) [4]: 4% and 1%
- Population Mitochondria Different-Phenotype (%) [4]: 4% and 3%
- Population Mitotic Cells (%) [4]: 60% and 57%
- Population Normal (%) [4]: 95% and 98%
- Population Pyknosed Nuclei (%) [4]: 17% and 26%
- Population Tubulin-Different-Phenotype (%) [4]: 52% and 43%
- Total Cell Count [4]: 286 and 184
- Population Apoptotic (%) [5]: 70% and 47%
- Population Fragmented Nuclei (%) [5]: 25% and 32%
- Population Healthy Nuclei (%) [5]: 65% and 62%
- Population Hoechst High Intensity Objects (%) [5]: 1% and 2%
- Population Membrane Permeable-Phenotype (%) [5]: 3%
- Population Mitochondria Different-Phenotype (%) [5]: 0%
- Population Mitotic Cells (%) [5]: 29% and 52%
- Population Normal (%) [5]: 98% and 97%
- Population Pyknosed Nuclei (%) [5]: 9% and 5%
- Population Tubulin-Different-Phenotype (%) [5]: 24% and 17%
- Total Cell Count [5]: 266 and 347
- Population Apoptotic (%) [6]: 68% and 64%
- Population Fragmented Nuclei (%) [6]: 13% and 6%
- Population Healthy Nuclei (%) [6]: 67% and 77%
- Population Hoechst High Intensity Objects (%) [6]: 0% and 5%
- Population Membrane Permeable-Phenotype (%) [6]: 13% and 12%
- Population Mitochondria Different-Phenotype (%) [6]: 1% and 5%
- Population Mitotic Cells (%) [6]: 31% and 35%
- Population Normal (%) [6]: 100% and 94%
- Population Pyknosed Nuclei (%) [6]: 18% and 16%
- Population Tubulin-Different-Phenotype (%) [6]: 52% and 63%
- Total Cell Count [6]: 153 and 185
